Assay results of several laboratories.
Lines come from different studies, so protocols differ. pEC50, pIC50: −log10 of the molar value.

CN(C)c1cc(NC(=O)CCc2ccccc2)c(O)c2c1C[C@H]1C[C@H]3[C@H](N(C)C)C(O)=C(C(N)=O)C(=O)[C@@]3(O)C(O)=C1C2=O
IC50 (Mycobacteroides abscessus; microbial growth, resazurin; ATCC19977): 8.87 µg/mL

O=C(CO/N=c1\cc2n(-c3ccc(Cl)cc3)c3ccccc3nc-2cc1Nc1ccc(Cl)cc1)NCc1ccc(C(F)(F)F)cc1
MIC (Mycobacteroides abscessus; microbial growth; clinical isolate): > 30 µM

CN(C)c1cc(NC(=O)Cc2ccncc2)c(O)c2c1C[C@H]1C[C@H]3[C@H](N(C)C)C(O)=C(C(N)=O)C(=O)[C@@]3(O)C(O)=C1C2=O
IC50 (Mycobacteroides abscessus; microbial growth, resazurin; ATCC19977): 0.57 µg/mL

OC(C#Cc1ccc(F)c(F)c1)c1cccc(Cl)c1 (stereo not shown)
activity vs control (Pseudomonas aeruginosa; microbial growth, absorbance; 10 µM, 24 h): 96%

C=C(F)C(=O)N1CCN(c2nc(OC[C@@H]3CCCN3C)nc3c2CCN(c2cccc4cccc(Cl)c24)C3)C[C@@H]1CC#N
pIC50 (MIA PaCa-2; cell growth or viability, ATP luminescence; 3D culture): 8.60

COc1cc(C#CC(=O)c2cccc(Cl)c2)ccc1O
activity vs control (Pseudomonas aeruginosa; microbial growth, absorbance; 10 µM, 24 h): 102%

CN(C)c1cc(NC(=O)Cc2ccccn2)c(O)c2c1C[C@H]1C[C@H]3[C@H](N(C)C)C(O)=C(C(N)=O)C(=O)[C@@]3(O)C(O)=C1C2=O
IC50 (Mycobacteroides abscessus; microbial growth, resazurin; ATCC19977): 0.67 µg/mL

O=C(C#Cc1ccc(F)c(F)c1)c1ccccc1
activity vs control (Pseudomonas aeruginosa; microbial growth, absorbance; 10 µM, 24 h): 94%

C=CC(=O)NC1CCN(c2ncc3ncnc(Nc4ccc(Oc5ccc6c(c5)ncn6C)c(C)c4)c3n2)CC1
pEC50 (ONS-76; cell growth or viability): 6.32

CN(C)c1cc(NC(=O)Cc2cccnn2)c(O)c2c1C[C@H]1C[C@H]3[C@H](N(C)C)C(O)=C(C(N)=O)C(=O)[C@@]3(O)C(O)=C1C2=O
IC50 (Mycobacteroides abscessus; microbial growth, resazurin; ATCC19977): 1.67 µg/mL

Cc1ccccc1C(=O)C#Cc1ccc(F)c(F)c1
activity vs control (Pseudomonas aeruginosa; microbial growth, absorbance; 10 µM, 24 h): 101%

C[C@H](NC(=O)CO/N=c1\cc2n(-c3ccc(Cl)cc3)c3ccccc3nc-2cc1Nc1ccc(Cl)cc1)C(=O)OC(C)(C)C
MIC (Mycobacteroides abscessus; microbial growth; clinical isolate): > 30 µM

CCCCC[C@H](O)CC(=O)CCc1ccc(O)c(OC)c1
activity vs control (Pseudomonas aeruginosa; microbial growth, absorbance; 10 µM, 24 h): 99%

Clc1ccc(Nc2cc3nc4ccccc4n(-c4ccc(Cl)cc4)c-3c/c2=N\OCc2ccccc2)cc1
MIC (Mycobacteroides abscessus; microbial growth; clinical isolate): > 30 µM

CN(C)c1cc(NC(=O)c2ccccc2)c(O)c2c1C[C@H]1C[C@H]3[C@H](N(C)C)C(O)=C(C(N)=O)C(=O)[C@@]3(O)C(O)=C1C2=O
IC50 (Mycobacteroides abscessus; microbial growth, resazurin; ATCC19977): 13.8 µg/mL

Cc1cccc(C(=O)C#Cc2ccc(F)c(F)c2)c1
activity vs control (Pseudomonas aeruginosa; microbial growth, absorbance; 100 µM, 24 h): 100%

O=C(NO)c1ccc(CNc2nc3cccc(-c4ccc5c(c4)OCO5)n3n2)cc1
GI50 (T47D; cell growth or viability, SRB): 430 nM

CN(C)c1cc(NC(=O)CCc2cccnc2)c(O)c2c1C[C@H]1C[C@H]3[C@H](N(C)C)C(O)=C(C(N)=O)C(=O)[C@@]3(O)C(O)=C1C2=O
IC50 (Mycobacteroides abscessus; microbial growth, resazurin; ATCC19977): 5.63 µg/mL

O/N=c1\cc2n(-c3ccc(Cl)cc3)c3ccccc3nc-2cc1Nc1ccc(Cl)cc1
MIC (Mycobacteroides abscessus; microbial growth; clinical isolate): > 30 µM

O=C(C#Cc1ccc(F)c(F)c1)c1ccc(Cl)cc1
activity vs control (Pseudomonas aeruginosa; microbial growth, absorbance; 100 µM, 24 h): 96%

C[C@H](NC(=O)CO/N=c1\cc2n(-c3ccc(Cl)cc3)c3ccccc3nc-2cc1Nc1ccc(Cl)cc1)C(=O)O
MIC (Mycobacteroides abscessus; microbial growth; clinical isolate): > 30 µM

CN(C)c1cc(CNCC(C)(C)C)c(O)c2c1C[C@H]1C[C@H]3[C@H](N(C)C)C(O)=C(C(N)=O)C(=O)[C@@]3(O)C(O)=C1C2=O
IC50 (Mycobacteroides abscessus; microbial growth, resazurin; ATCC19977): < 1 µg/mL
